Calls of active or inactive are those of the source. The calls are words filed in the database; no cut-off is given here.

The subject of assay [1] is T-24. The experiment in a line: Induction of ferroptosis in human T-24 cells assessed as cellular GPx4 level at 10 uM by HPLC-EC analysis (reference value: 1.71 +/- 0.07 U/mg). In kind it is functional.
Assay [2] has as its system T-24. In words: Induction of ferroptosis in human T-24 cells assessed as increase in intracellular iron level at 8 uM in presence of Fer-1 by ICP-MS analysis (reference value: 860.2 +/- 62.3 pg). It is filed as functional.
The test system of assay [3] is T-24. In words: Induction of mitochondrial membrane potential disruption in human T-24 cells assessed as ratio of green/red fluorescence intensity at 8 uM by JC-1 dye based confocal laser scanning microscopic analysis. In kind it is functional, cell-based.
Assay [4] deals with T-24. In words: Induction of mitochondrial membrane potential disruption in human T-24 cells assessed as ratio of green/red fluorescence intensity at 4 uM by JC-1 dye based flow cytometry analysis (reference value: 0.29 +/- 0.04). In kind it is functional.
For assay [5], the system named is T-24. The experiment in a line: Induction of ferroptosis in human T-24 cells assessed as reduction in cellular GSH level at 6 uM incubated for 12 hrs by DTNB reagent based assay. It is filed as functional, cell-based.
Assay [6] deals with T-24. In words: Induction of apoptosis in human T-24 cells assessed as upregulation of Bax at 2 to 6 uM measured upto 8 hrs by Western blot analysis. In kind it is functional, cell-based. Particulars: dose 2-6 µM, time hrs <=8.
Assay [7] relates to T-24. The experiment in a line: Cytotoxicity against human T-24 cells assessed as reduction in cell viability in presence of rapamycin by trypan blue exclusion assay. It is filed as functional, cell-based.
Assay [8] deals with T-24. The experiment in a line: Induction of autophagy in human T-24 cells assessed as increase in LC3B-II/LC3B-I ratio by Western blot analysis. In kind it is functional, cell-based. In short, it runs like this:
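Western blot of LC3B-I and LC3B-II in T24 lysates after treatment at 6, 8, 10 and 12 µM alongside an untreated control. LC3B-II level and the LC3B-II/I band ratio are reported.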

In assay [9] the test system is T-24. In words: Induction of autophagy in human T-24 cells assessed as effect on Akt level at 6 to 12 uM incubated for 12 hrs by Western blot analysis. In kind it is functional, cell-based. The following applies: dose 6-12 µM.
Assay [10] has as its system T-24. In words: Induction of ROS accumulation in human T-24 cells at 4 uM incubated for 16 hrs by DCFH-DA dye based luminescence spectrometry relative to control. In kind it is functional. An outline of the steps: (§1)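 T24 cells loaded with the DCF probe after exposure to 4, 8 or 12 μM, sampled at times up to 16 h. Intracellular DCF fluorescence is quantified on a luminescence spectrometer and expressed as % of the negative control.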

The test system of assay [11] is T-24. The experiment in a line: Induction of ROS accumulation in human T-24 cells at 12 uM incubated for 16 hrs by DCFH-DA dye based luminescence spectrometry relative to control. It is filed as functional. In short, it runs like this:
as §1

In the case of `O=C(Nc1cccc(CNc2ncnc3ccccc23)c1)Nc1ccc(Cl)c(Cl)c1`, the Activity is 1.37 U/mg in [1]; 1079.4 pg in assay [2]; “Dose-dependent effect” in assay [8]; 164.4% in [10]; 238.4% in assay [11]. Further, the outcome in assay [3], in assay [5], in [6], in assay [7] and in [9] was Active. In addition, the fold change (FC) in [4] was 0.69.

The record behind these values is ChEMBL document CHEMBL4765435, “Synthesis and in vitro anti-bladder cancer activity evaluation of quinazolinyl-arylurea derivatives” (Eur J Med Chem, 2020).
